Assay outcomes as filed in PubChem BioAssay.
Hck Nef HTS = human Hck-Nef kinase inhibition; Recombinant Hck-YEEI plus Nef, Z-Lyte FRET kinase assay; inhibition, % at 20 µM; 220,000 tested, 0.68% active;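 active = Hck-Nef kinase inhibition above about 50%, limit read from the data; inactive = inhibition below that limit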;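 note: 0% = DMSO with Hck plus Nef and 100% = Hck alone without Nef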
RAM network inh = yeast RAM network inhibition. inhibition, % at 50 µM. AID 868. 190,000 tested, 1.8% active. S. cerevisiae dse1pr::URA3 reporter, 5-FOA growth OD615, 2 d; analog-sensitive cbk1-as2 kinase mutant strain;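 active = inhibition above a set limit, 3 SD over mean compound inhibition, cut at about 8.4% in these data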;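 note: 0% = DMSO-only wells with no growth and 100% = 10 µM 1-NA-PP1 full growth; inhibition rescues growth on 5-FOA so higher OD means more RAM inhibition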
p47phox inh = inhibitors of human p47phox binding; inhibition, % at 24.7 µM; p47phox/p22phox peptide binding, fluorescence polarization, 2 h; 220,000 tested, 0.53% active; P14598;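 active = inhibition above about 30%, limit read from the data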;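 note: 0% = p47phox with labelled peptide and 100% = labelled peptide alone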
Target sequence (P14598 whole entry, looked up): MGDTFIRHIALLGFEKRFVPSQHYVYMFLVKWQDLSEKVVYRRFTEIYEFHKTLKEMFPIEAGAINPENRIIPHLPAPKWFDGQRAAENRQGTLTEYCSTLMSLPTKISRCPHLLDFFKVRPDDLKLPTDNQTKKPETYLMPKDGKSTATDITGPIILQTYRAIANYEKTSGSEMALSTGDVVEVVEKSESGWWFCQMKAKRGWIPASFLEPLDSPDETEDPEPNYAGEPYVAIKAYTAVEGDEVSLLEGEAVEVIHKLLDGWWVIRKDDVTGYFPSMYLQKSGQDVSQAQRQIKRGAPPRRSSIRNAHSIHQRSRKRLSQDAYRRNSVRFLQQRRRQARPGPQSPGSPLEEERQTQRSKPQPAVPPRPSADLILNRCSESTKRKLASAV
Calb biofilm kill = mixtures killing C. albicans biofilm; C. albicans biofilm persisters + clotrimazole, fluorescence viability; primary screen in compound mixtures of four per well; inhibition, % at 7.6 µM; 120,000 tested, 0.02% active; AID 1242;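 active = inhibition above 30.3% in the primary screen of four-compound pools, then above 30% when the compound was retested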;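 note: compounds exposed to preformed 24 h biofilms for 48 h; 0% = untreated biofilm control and 100% = clotrimazole plus chlorhexidine kill blank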
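Probe or stimulus – Clotrimazole 50 µg/mL co-treatment · System – C. albicans biofilms · Schedule – 24 h biofilm formation, then 48 h compound exposure, 37 °C · Evaluation – percent inhibition of biofilm viability · Technique – 2-h Alamar Blue fluorescence, 535/590 nm excitation/emission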
WT yeast gro inh = growth inhibition of WT yeast, mitochondrial fusion screen. mitochondrial fusion phenotypic screen, WT strain. inhibition, % at 10 µM. AID 1362. 190,000 tested, 2.1% active; in the data active = inhibition above about 58%; tested in S. cerevisiae
Arbovirus anti = blocks arbovirus infection; inhibition, % at 10 µM; arbovirus infection cell-based antiviral screen; 200,000 tested, 0.37% active; in the data active = inhibition above about 30%
RAM efflux-def = RAM network inhibitors in efflux-deficient yeast; shares compounds with RAM network inh; S. cerevisiae efflux-deficient reporter strain, 5-FOA growth OD615, 2 days; max inhibition, %; 1,200 tested, under 10 active; AID 1305; call rule not given here;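 note: plate controls were vehicle for no effect and reference inhibitor for full effect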
Hck-Nef confirm = Hck-Nef kinase inhibition, confirmation; shares compounds with Hck Nef HTS; 1,300 tested, 28% active; Recombinant Hck-YEEI:Nef, Z-Lyte FRET kinase assay; calls only at 10 µM;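 active = average inhibition of at least 50%, with Z-scores no higher than 3 in both the phospho-tyrosine peptide and fluorescence counterscreens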
The depositor's hits bear a star; i = inactive; · = no result shown; + = active, no number. Compounds with a hit are over-represented: about 4.6% of the library has one in this group of screens.

SMILES | Hck Nef HTS | RAM network inh | p47phox inh | Calb biofilm kill | WT yeast gro inh | Arbovirus anti | Hck-Nef confirm | others
O=c1cccc2n1CC1CC2CN(c2nc(N3CCCCC3)nc(N3CCCCC3)n2)C1 (stereo not drawn) | 20 | 1 | 2 | 4 | 1 | -8 | ·
CN1C(=O)NC(=O)/C(=C/c2ccc([N+](=O)[O-])o2)C1=O | 23 | · | -48 | -1 | · | · | ·
O=C(Nc1cccc(C(F)(F)F)c1)c1cccn(Cc2ccc3c(c2)OC(F)(F)O3)c1=O | 1 | 14* | -18 | · | 43 | -15 | · | RAM efflux-def=3
CCN(CC)CCN=Cc1c(O)n(CCc2ccccc2)c(=O)[nH]c1=O | 62* | 1 | -6 | · | -5 | 4 | i
C=CCNC(=S)/N=C/c1c(O)[nH]c(=O)[nH]c1=O | 83* | 2 | 2 | 15 | -1 | 5 | i
COP(=O)(C#Cc1ccccc1)C(O)c1ccc(Br)cc1 (stereo not drawn) | 17 | · | -8 | 27 | · | · | ·
CC(C)(C)n1cc(C(=O)c2ccc3ccccc3c2O)cn1 | 8 | 1 | -2 | 15 | 13 | 16 | ·
CC(C)n1c(=O)c(C=Nc2cccc([N+](=O)[O-])c2)c(O)n(CCc2ccccc2)c1=O | -1 | 6 | -48 | 8 | 27 | 6 | ·
Nc1c(C(=O)NCCN2CCOCC2)c2nc3ccccc3nc2n1Cc1ccco1 | 58* | 0 | -47 | · | 10 | 10 | i
N#Cc1ccccc1NC(=O)CN1CC=C(c2ccccc2)CC1 | 55* | 1 | -5 | 8 | -13 | 3 | i
O=c1[nH]c(CN2CC=C(c3ccccc3)CC2)nc2scc(-c3ccccc3)c12 | 25 | · | -97 | 0 | · | · | ·
O=C1NC(=O)C(=Cc2coc3ccccc3c2=O)C(=O)N1 | 97* | -2 | -11 | 29 | 10 | 6 | +
NC(=S)N/N=C/c1coc2ccccc2c1=O | 53* | 2 | -33 | 18 | 13 | 1 | i
CN1C(=O)NC(=O)/C(=C\c2ccc([N+](=O)[O-])o2)C1=O | 24 | 0 | -41 | 8 | -14 | 7 | ·
O=C1NC(=S)NC(=O)C1=Cc1cccc2cc3ccccc3cc12 | 1 | · | -8 | 15 | · | · | ·
COC(=O)C(=O)N1CC2(C)CNCC(C)(C1)C2=O | 20 | -1 | -8 | 36 | -20 | -4 | ·
Cc1cc(C(=O)CS(=O)(=O)c2ccccc2)cc(C)c1OC(=O)N(C)C | 27 | 1 | 2 | 21 | -6 | 2 | ·
COC1C(OC(=O)c2ccc(C)[nH]2)C(O)C(Oc2ccc3c(O)c(NC(=O)c4ccc(O)c(CC=C(C)C)c4)c(=O)oc3c2Cl)OC1(C)C (stereo not drawn) | 55* | · | -55 | 10 | · | · | i
Cc1ccccc1-n1c(/C=C/c2ccccn2)nc2ccccc2c1=O | 23 | · | -20 | 14 | · | · | ·
O=C(O)Cn1cc(/C=C2\C(=O)NC(=O)N(Cc3ccco3)C2=O)c2ccccc21 | 74* | 0 | -22 | 4 | -18 | 5 | i
NC(=S)/N=C/c1c(O)[nH]c(=O)[nH]c1=O | 63* | 1 | 1 | 16 | 2 | 3 | i
Nc1c(C(=O)NCCc2ccccc2)c2nc3ccccc3nc2n1CCN1CCOCC1 | 53* | -1 | -28 | · | 3 | -32 | i
N#Cc1ccc(/C=C/C(=O)O)cc1 | 0 | · | -6 | 22 | · | · | ·
CCC(=O)Oc1ccc(C(=O)Nc2cccc(C(=O)c3ccccc3)c2)cc1 | -1 | 12* | -7 | · | 8 | -7 | · | RAM efflux-def=0
CC(C)CCNC(=O)c1c(N)n(CC2CCCO2)c2nc3ccccc3nc12 (stereo not drawn) | 58* | 1 | -56 | · | · | -49 | i
CC1CCN(C(=O)c2ccc(N3CC4CC(C3)c3cccc(=O)n3C4)c([N+](=O)[O-])c2)CC1 (stereo not drawn) | 3 | 0 | -6 | 13 | -23 | -5 | ·
O=C1NC(=O)C(=Cc2ccc(-c3ccccc3[N+](=O)[O-])o2)C(=O)N1 | 76* | · | 0 | 8 | · | · | +
CCC(C)n1c(O)c(C=NCC2CCCO2)c(=O)[nH]c1=S (stereo not drawn) | -18 | · | -13 | 26 | · | · | ·
COC(=O)C(O)(c1ccc(NC(=O)c2cccs2)cc1)C(F)(F)F (stereo not drawn) | -6 | · | -16 | 21 | · | · | ·
CCN(CC)C(=O)c1ccc2c(c1)C1C(Cl)C(Sc3ccccc3[N+](=O)[O-])CC1C(C(=O)O)N2 (stereo not drawn) | 63* | · | 46* | 6 | · | · | i
